From ChEMBL document CHEMBL1139141, “Structure-based design of benzylamino-acridine compounds as G-quadruplex DNA telomere targeting agents” (Bioorg Med Chem Lett, 2007) come the findings set out here.

Usually EC50 stands for the concentration giving half of the maximal effect. One may read the IC50 as the concentration needed to halve the response being measured. Usually ΔTm stands for the change in melting temperature against a reference sample.

Test [1] concerns the target Telomerase reverse transcriptase (Homo sapiens, UniProt O14746). Kind of test: Inhibition of human telomerase by TRAP assay. In a few lines: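 Modified TRAP using A2780 ovarian carcinoma cell extract (1 µg protein) in 20 mM Tris-HCl pH 8.3, 68 mM KCl, 1.5 mM MgCl2, 1 mM EGTA, 0.05% Tween 20, 125 µM dNTPs, TS primer; 10 min at 30° with or without drug, heat-inactivated, then ACX primer PCR, 33 cycles. SYBR Green-stained PAGE products quantified by fluorescence; telEC50, triplicate.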

In a further test the test system is DU-145. Nature of the test: Growth inhibition of human DU145 cells by SRB assay. It counts as functional, cell-based. For orientation: In SRB staining, fixed cells bind dye roughly in proportion to their protein.
The species named for the next test is Homo sapiens. Nature of the test: Effect on human G-quadruplex DNA stability by FRET assay. Put shortly: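 Oligonucleotide F21T (21-mer d[GGG(TTAGGG)3], donor–acceptor end-labelled) annealed at 400 nM in 50 mM KCl, 10 mM cacodylic acid pH 7.4 (92° 2 min, cooled over 4 h); 200 nM final with ligand 0.10–10.00 µM. Fluorescence read at 0.5° steps, 30–100° at 1°/min, excitation 450–495, detection 515–545 nm; ΔTm from melting, triplicate.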

A further test concerns A549. Kind of test: Growth inhibition of human A549 cells by SRB assay. It counts as functional, cell-based.
A further test deals with MCF7. Nature of the test: Growth inhibition of human MCF7 cells by SRB assay. Type of test: functional, cell-based.

Telomerase reverse transcriptase, sequence (O14746 whole entry): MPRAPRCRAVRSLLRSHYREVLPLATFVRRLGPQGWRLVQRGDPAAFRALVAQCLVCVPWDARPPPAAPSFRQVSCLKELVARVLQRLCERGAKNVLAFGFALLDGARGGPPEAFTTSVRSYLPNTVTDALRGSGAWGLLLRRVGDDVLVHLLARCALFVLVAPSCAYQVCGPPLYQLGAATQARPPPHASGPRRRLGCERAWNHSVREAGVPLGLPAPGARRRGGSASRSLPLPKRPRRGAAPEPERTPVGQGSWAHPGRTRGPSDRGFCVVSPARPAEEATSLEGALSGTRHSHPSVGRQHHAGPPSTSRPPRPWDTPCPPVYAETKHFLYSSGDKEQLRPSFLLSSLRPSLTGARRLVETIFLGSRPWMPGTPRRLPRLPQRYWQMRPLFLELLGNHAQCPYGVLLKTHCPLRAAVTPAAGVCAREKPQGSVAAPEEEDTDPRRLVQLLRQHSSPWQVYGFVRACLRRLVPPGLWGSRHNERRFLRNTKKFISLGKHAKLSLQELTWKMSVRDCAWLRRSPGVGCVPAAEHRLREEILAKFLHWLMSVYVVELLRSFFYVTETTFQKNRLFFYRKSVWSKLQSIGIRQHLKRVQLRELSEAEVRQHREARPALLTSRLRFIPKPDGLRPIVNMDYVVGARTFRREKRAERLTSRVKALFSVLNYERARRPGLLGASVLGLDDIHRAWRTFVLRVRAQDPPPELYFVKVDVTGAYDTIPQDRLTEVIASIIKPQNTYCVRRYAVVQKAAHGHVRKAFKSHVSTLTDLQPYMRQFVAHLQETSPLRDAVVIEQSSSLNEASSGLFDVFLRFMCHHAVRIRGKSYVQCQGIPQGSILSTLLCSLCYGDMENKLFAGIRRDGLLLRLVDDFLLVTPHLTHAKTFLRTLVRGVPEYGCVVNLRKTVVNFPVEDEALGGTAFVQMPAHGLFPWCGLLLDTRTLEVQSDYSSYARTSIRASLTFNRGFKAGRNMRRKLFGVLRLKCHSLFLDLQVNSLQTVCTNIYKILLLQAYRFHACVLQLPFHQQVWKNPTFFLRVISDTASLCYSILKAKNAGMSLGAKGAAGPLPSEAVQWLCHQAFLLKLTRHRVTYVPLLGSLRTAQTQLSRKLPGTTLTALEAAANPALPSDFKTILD

As for `COc1cc(CNc2c3ccc(NC(=O)CCN4CCCCC4)cc3nc3cc(NC(=O)CCN4CCCCC4)ccc23)cc(OC)c1`, the concentration giving a half-maximal response (EC50) in test [1] was 440 nM. In addition, the IC50 in the test with DU-145 was found to be 470 nM; in the test with A549 it was 370 nM; in the test with MCF7, 200 nM. Also, in the test filed under Homo sapiens, the ΔTm came to 30 °C.

Molecule `Cc1cccc(CNc2c3ccc(NC(=O)CCN4CCC(C)CC4)cc3nc3cc(NC(=O)CCN4CCC(C)CC4)ccc23)c1` had a 50% effective concentration (EC50) in test [1] of 390 nM. In addition, the values for the half-inhibitory concentration (IC50) in the test on DU-145, in the test with A549 and in the test with MCF7 were 630 nM, 570 nM and 580 nM, respectively. For the same molecule, in the test listed under Homo sapiens, the ΔTm came out at 24 °C.

With `O=C(CCN1CCCC1)Nc1ccc2c(NCc3ccc(F)c(F)c3)c3ccc(NC(=O)CCN4CCCC4)cc3nc2c1`, the response in test [1] was half-maximal at 30 nM (EC50). Further, the concentration for half-maximal inhibition (IC50) with DU-145 was 9750 nM; with A549, 2110 nM; in the test on MCF7 it was 2260 nM. Moreover, the thermal shift (ΔTm) in the test filed under Homo sapiens was determined as 29.5 °C.

In the case of `O=C(CCN1CCCCC1)Nc1ccc2c(NCc3ccc(F)c(F)c3)c3ccc(NC(=O)CCN4CCCCC4)cc3nc2c1`, the EC50 in test [1] worked out at 880 nM. Also, the IC50 with DU-145 worked out at 2250 nM; in the test with A549, 1200 nM; in the test on MCF7 it was 520 nM. The ΔTm in the test filed under Homo sapiens is 26.5 °C.

Turning to `O=C(CCN1CCCC1)Nc1ccc2c(NCc3cc(C(F)(F)F)cc(C(F)(F)F)c3)c3ccc(NC(=O)CCN4CCCC4)cc3nc2c1`, in test [1], the EC50 was 860 nM. The figures for the IC50 in the test with DU-145, in the test on A549 and in the test on MCF7 were 2610 nM, 6300 nM and 1070 nM, respectively. In addition, in the test filed under Homo sapiens, the ΔTm came out at 27.5 °C.

For the molecule `CN(C)c1ccc(Nc2c3ccc(NC(=O)CCN4CCCCC4)cc3nc3cc(NC(=O)CCN4CCCCC4)ccc23)cc1`, the EC50 in test [1] was determined as 360 nM. Moreover, the results for the IC50 with DU-145, with A549 and in the test with MCF7 were 2570 nM, 2000 nM and 540 nM, respectively. Moreover, in the test filed under Homo sapiens, the shift in melting temperature (ΔTm) was 21 °C.

As to `O=C(CCN1CCCC1)Nc1ccc2c(NCc3cc(F)cc(C(F)(F)F)c3)c3ccc(NC(=O)CCN4CCCC4)cc3nc2c1`, the EC50 in test [1] worked out at 240 nM. The IC50 in the test with DU-145 was found to be 2530 nM; in the test on A549, 2000 nM; in the test with MCF7, 1000 nM. Moreover, in the test filed under Homo sapiens, the thermal shift (ΔTm) amounted to 30.5 °C.

In turn, `CN(C)c1ccc(Nc2c3ccc(NC(=O)CCN4CCCC4)cc3nc3cc(NC(=O)CCN4CCCC4)ccc23)cc1` showed a concentration for a half-maximal effect (EC50) in test [1] of 120 nM. Further, the IC50 in the test with DU-145 is 2300 nM; with A549 it was 2420 nM; with MCF7, 2530 nM. The ΔTm in the test filed under Homo sapiens was 28 °C.

Turning to `Cc1cccc(CNc2c3ccc(NC(=O)CCN4CCCCC4)cc3nc3cc(NC(=O)CCN4CCCCC4)ccc23)c1`, in test [1], the EC50 was 230 nM. Also, the IC50 in the test on DU-145 was found to be 770 nM; in the test with A549 it was 500 nM; in the test with MCF7, 460 nM. Besides, the ΔTm in the test filed under Homo sapiens came out at 31 °C.

With `Cc1cccc(CNc2c3ccc(NC(=O)CCN4CCCC4)cc3nc3cc(NC(=O)CCN4CCCC4)ccc23)c1`, a half-maximal effect in test [1] (EC50) was put at 1000 nM. The IC50 in the test with DU-145 worked out at 10000 nM; in the test on A549, 1190 nM; in the test on MCF7 it was 3000 nM. The shift in melting temperature (ΔTm) in the test filed under Homo sapiens was determined as 29.5 °C.

`COc1cc(CNc2c3ccc(NC(=O)CCN4CCCC4)cc3nc3cc(NC(=O)CCN4CCCC4)ccc23)cc(OC)c1` returned an EC50 in test [1] of 350 nM. In addition, the IC50 in the test on DU-145 is 10400 nM; in the test with A549 it was 4570 nM; in the test on MCF7 it was 3720 nM. The ΔTm in the test filed under Homo sapiens amounted to 32.5 °C.
